# Measurements published in ChEMBL document CHEMBL1123702, “Functionalized DL-amino acid derivatives. Potent new agents for the treatment of epilepsy” (J Med Chem, 1987).
# Non-standard residues stand in square brackets, D forms with d. Residues, ends and D or L forms follow the SMILES beside them. ξ: configuration not given here. *: point of attachment. NHBn = c1ccc(CN*)cc1; ξA = CC(N)C(=O)O
# Legend:
# Mus musculus [1] = organism: Mus musculus; experiment: Anticonvulsant activity was determined by rotarod toxicity test (neurologic toxicity) at an interval of 0.5 h; type: organism-based; settings: in vivo
# In short: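 Phase I screen in male Carworth Farms No. 1 mice, ip at 30, 100 and 300 mg/kg, read at 0.5 h. Four mice per dose on a 1-in. knurled rod at 6 rpm; neurotoxicity is failure to remain on it for 1 min. Scored 0–4: 0 = none at 600 mg/kg, then 1–4 = activity at 600, 300, 100 or 30 mg/kg.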
# Mus musculus [2] = organism: Mus musculus; experiment: Anticonvulsant against maximal electroshock induced convulsions after 30 min.; type: functional
# In short: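 Male Carworth Farms No. 1 mice, test agent given ip at 30, 100 and 300 mg/kg (one agent also at 600 mg/kg); read at 0.5 h. Electroshock via electrodes, with a drop of 0.9% saline in the eye first. Protection is abolition of the hind-limb tonic extension. One mouse per dose. Scored 0–4 by the lowest dose with noticeable activity.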
# Mus musculus [3] = experiment: Anticonvulsant against s.c. Metrazol-induced convulsions after 30 min.; type: functional
# In short: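 Mice (male Carworth Farms No. 1) got ip doses of 30, 100 or 300 mg/kg (600 mg/kg for one agent), checked at 0.5 h. Pentylenetetrazole 85 mg/kg as a 0.5% solution was injected sc in the posterior midline, then the animal was watched for 30 min. Protection means no threshold seizure (clonic spasms lasting ≥5 s). Single animals per dose; scored 0–4 by dose level.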
# Mus musculus [4] = experiment: Anticonvulsant activity was determined by subcutaneous picrotoxin test (CD97=3.15 mg/kg) (Phase V Pharmacological Evaluation); type: functional; settings: sc
# Mus musculus [5] = experiment: Anticonvulsant activity was determined by subcutaneous Metrazol-induced convulsions seizure test (Phase II Pharmacological Evaluation); type: functional; settings: sc
# In short: (§1)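 MES protection: hind-limb tonic extension abolished; saline drop in eye before electrodes. sc Met: pentylenetetrazole 85 mg/kg as 0.5% solution sc in posterior midline, 30 min observation; protection: no clonic spasm episode of at least 5 s. Rotarod toxicity: falling off a 1-in. rod at 6 rpm within 1 min. PI = TD50/MES ED50.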
# [6] = Neurologic toxicity activity was determined by rotarod toxicity test (Phase II Pharmacological Evaluation); type: organism-based; settings: mouse, in vivo
# [7] = Neurologic toxicity activity was determined by rotarod toxicity test (Phase IV Pharmacological Evaluation); type: organism-based; settings: mouse, in vivo
# Mus musculus [8] = experiment: Anticonvulsant activity was determined by subcutaneous bicuculline test (CD97=2.70 mg/kg) (Phase V Pharmacological Evaluation); type: functional; settings: sc
# Mus musculus [9] = experiment: Anticonvulsant activity was determined by subcutaneous Metrazol-induced convulsions seizure test (Phase IV Pharmacological Evaluation); type: functional; settings: sc
# In short: (§2)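 MES protection: hind-limb tonic extension abolished. sc Met: pentylenetetrazole 85 mg/kg as 0.5% solution sc, 30 min observation; protection: no threshold clonic seizure of 5 s or more. Toxicity: failing to stay 1 min on a 6 rpm rod. PI = TD50/MES ED50.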
# Mus musculus [10] = experiment: Anticonvulsant activity was determined by subcutaneous Metrazol-induced convulsions (sc MET)(Phase V Pharmacological Evaluation); type: functional
# In short: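 Mice, normally eight per dose; Metrazol 85 mg/kg (CD97) as 0.5% solution sc in posterior midline. Animals isolated and observed 30 min; protection: no threshold seizure (a clonic spasm episode of at least 5 s).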
# Mus musculus [11] = organism: Mus musculus; experiment: Anticonvulsant activity was determined by maximum-induced convulsions electroshock seizure test (Phase IV Pharmacological Evaluation); type: functional
# [12] = Protectivity index is the ratio of TD50 /MES ED50 from Phase-IV evaluation; type: functional; in short: as §2
# [13] = Protectivity index is the ratio of TD50 /MES ED50 from Phase-II evaluation; type: functional; in short: as §1
# Mus musculus [14] = organism: Mus musculus; experiment: Anticonvulsant activity was determined by maximum-induced convulsions electroshock seizure test (Phase II Pharmacological Evaluation); type: functional
# Mus musculus [15] = organism: Mus musculus; experiment: Anticonvulsant activity was determined by maximum-induced convulsions electroshock seizure test (Phase III Pharmacological Evaluation); type: functional
# Mus musculus [16] = experiment: Anticonvulsant activity was determined by subcutaneous pentylenetetrazole seizure test (Phase IV Pharmacological Evaluation); type: functional; settings: sc; in short: as §2
Compound,Toxicity (Mus musculus [1]),MES (Mus musculus [2]),MET (Mus musculus [3]),further results
CC(=O)NC(C)C(=O)NCC(=O)NCc1ccccc1 (stereo unspecified) (Ac-[ξA]-Gly-NHBn),0,0,0,–
CCC1(C)CC(=O)NC1=O (stereo unspecified) [ETHOSUXIMIDE],–,–,–,ED50 (Mus musculus [4]): 243 mg/kg; ED50 (Mus musculus [5]): 130 mg/kg; TD50 [6]: 441 mg/kg; TD50 [7]: 879 mg/kg; ED50 (Mus musculus [8]): 459 mg/kg; ED50 (Mus musculus [9]): 192 mg/kg; ED50 (Mus musculus [10]): 130 mg/kg
CC(NC(=O)C(C)(C)C)C(=O)NCc1ccccc1 (stereo unspecified),0,2,2,–
CC(C)C(=O)NC(C)C(=O)NCc1ccccc1 (stereo unspecified),0,0,0,–
CC(=O)NC(C(=O)NCc1ccccc1)c1ccccc1 (stereo unspecified),2,4,0,TD50 [6]: 96.9 mg/kg; ED50 (Mus musculus [11]): 46.7 mg/kg; Protective Index [12]: 5.17; TD50 [7]: 241 mg/kg; Protective Index [13]: 4.77; ED50 (Mus musculus [14]): 20.3 mg/kg
CC(=O)NC(C(=O)NCc1ccccc1)C(C)C (stereo unspecified),0,2,0,–
CC(=O)NCC(=O)NCc1ccccc1,2,2,0,–
CC(=O)NCCC(=O)NCc1ccccc1,0,0,0,–
CC(=O)NC(C(=O)NCc1ccccc1)(c1ccccc1)c1ccccc1,0,0,0,–
CSCCC(NC(C)=O)C(=O)NCc1ccccc1 (stereo unspecified),0,2,0,–
CC(=O)NC(C)C(=O)NCc1cccc(F)c1 (stereo unspecified),0,3,0,ED50 (Mus musculus [5]): 142 mg/kg; Protective Index [13]: > 6.46; ED50 (Mus musculus [14]): 77.4 mg/kg
COc1cccc(CNC(=O)C(C)NC(C)=O)c1 (stereo unspecified),0,2,0,–
CC(=O)NCC(C)C(=O)NCc1ccccc1 (stereo unspecified),0,2,0,–
CC(=O)NCC(=O)NC(C)C(=O)NCc1ccccc1 (stereo unspecified) (Ac-Gly-[ξA]-NHBn),0,0,0,–
CNC(=O)C(C)NC(C)=O (stereo unspecified),0,0,0,–
CC(=O)NC(C)C(=O)NC(c1ccccc1)c1ccccc1 (stereo unspecified),0,0,0,–
CC(=O)NC(C)C(=O)NCc1ccccc1 (stereo unspecified),1,3,0,ED50 (Mus musculus [4]): 134 mg/kg; ED50 (Mus musculus [15]): 123 mg/kg; Protective Index [12]: > 8.15; ED50 (Mus musculus [16]): 266 mg/kg; ED50 (Mus musculus [8]): 205 mg/kg; Protective Index [13]: 5.93; ED50 (Mus musculus [14]): 76.5 mg/kg
CC(=O)NC(Cc1ccccc1)C(=O)NCc1ccccc1 (stereo unspecified),0,0,0,–
CCCC(CCC)C(=O)O [VALPROIC ACID],–,–,–,ED50 (Mus musculus [4]): 387 mg/kg; ED50 (Mus musculus [5]): 149 mg/kg; ED50 (Mus musculus [11]): 665 mg/kg; ED50 (Mus musculus [8]): 360 mg/kg; ED50 (Mus musculus [9]): 388 mg/kg; ED50 (Mus musculus [14]): 272 mg/kg; ED50 (Mus musculus [10]): 149 mg/kg
